AI-2 QS mod: modulates the Vibrio harveyi AI-2 quorum sensing system; Vibrio harveyi JMH597 AI-2 luminescence/OD600 ratio, 9 h; active compounds read low; strain lacks LuxN and CqsS sensors; 0 = neutral-control median; activity change, % at 7.5 µM; 300,000 compounds, 0.4% hits; AID 2094; in the data active = activity change below about -75%, passing the limit was not always enough;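 note: luminescence divided by OD600 gain over 9 h not by final OD600 alone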
Rce1 inh: blocks yeast Ras-converting enzyme. Q03530. 290,000 compounds, 0.27% hits. yeast membranes, quenched prenylated peptide cleavage fluorescence. calls only;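 active = fall in fluorescence gain of 50% or more versus controls, with final raw signal at or below 3038400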
Target sequence (Q03530 whole entry, looked up): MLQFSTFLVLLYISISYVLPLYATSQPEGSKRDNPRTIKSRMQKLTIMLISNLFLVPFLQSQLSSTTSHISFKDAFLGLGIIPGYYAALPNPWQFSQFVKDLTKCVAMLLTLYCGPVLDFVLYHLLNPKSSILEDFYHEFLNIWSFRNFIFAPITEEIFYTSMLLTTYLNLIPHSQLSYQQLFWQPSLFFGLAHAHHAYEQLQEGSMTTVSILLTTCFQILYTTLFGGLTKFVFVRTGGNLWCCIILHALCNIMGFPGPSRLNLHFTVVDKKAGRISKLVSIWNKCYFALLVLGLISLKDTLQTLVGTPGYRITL
CAL PDZ FP-1: blocks peptide binding to human CAL PDZ domain | Q9HD26 | purified CAL PDZ, TMR-peptide fluorescence polarization, 1 h | inhibition, % at 20 µM | 330,000 compounds, 0.02% hits | AID 504414;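 active = highest replicate inhibition of at least 40%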
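material = purified tagged CAL PDZ domain construct (CerCALP) | buffer or medium = sodium phosphate/NaCl buffer pH 7.4 with TCEP, IgG, Thesit | reagent = TMR-labelled reporter peptide T*-PRC34 bound in PDZ groove | incubation = 1 h room-temperature incubation prior to read | measured by = fluorescence polarization (mP) | evaluation = percent inhibition from loss of millipolarization | control set = unlabelled peptide and DMSO controls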
ARNT TACC3 PPI: ARNT/TACC3 interaction disruption | Q9Y6A5 | AlphaScreen His-ARNT PAS-B/GST-TACC3 binding, luminescence; TACC3 fragment carries E629A point mutation | inhibition, % at 9.99 µM | 390,000 compounds, 0.66% hits | AID 623870;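 active = mean inhibition of replicates at least 50% and at least half of replicates each reaching 50%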
CAL PDZ FP-2: blocks peptide binding to the human CAL PDZ domain. purified CAL PDZ, TMR-peptide fluorescence polarization, 1 h. inhibition, % at 24.9 µM. AID 602252. Q9HD26. 300,000 compounds, 0.92% hits;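 active = mean inhibition of at least 30% with at least half of replicates also reaching 30%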
A number is an active result; i = inactive; nt = no result given; + = active, no number. The list is not random: actives were taken first. Their share in the collection is about 1.7%.

SMILES	AI-2 QS mod	Rce1 inh	CAL PDZ FP-1	ARNT TACC3 PPI	CAL PDZ FP-2
COc1ccc(-c2csc(=NCCO)n2-c2ccccc2)cc1	i	i	i	i	62
CCc1ccc2oc(C(=O)N3CCN(C)CC3)cc(=O)c2c1	i	i	i	i	i
CC(=O)Nc1ccc(S(=O)(=O)NC(C)C(=O)NCC(c2ccco2)N(C)C)cc1 (centres undefined)	nt	nt	i	i	i
CCCC(=O)Nc1ccc2c(c1)C(=O)N(C)C[C@@H](OC)[C@H](C)CN(Cc1cc(F)ccc1F)[C@H](C)CO2	nt	nt	nt	i	nt
O=C(COC(=O)c1ccccn1)Nc1ccc2c(c1)OCCO2	nt	nt	i	i	56
CN1CC2(Cc3c1ccc1ccccc31)C(=O)OC(C)(C)OC2=O	i	i	i	i	i
CCCCNC(=O)c1ccc(N2CCOCC2)c(NS(=O)(=O)c2ccc(OC)cc2)c1	i	i	i	i	i
Nc1nc(Sc2ccc([N+](=O)[O-])c3nonc23)c2[nH]cnc2n1	nt	nt	i	21.5	i
O/N=C/c1ccc2cccc(O)c2n1	i	i	i	57	i
CC(C)n1ncc2c(C(=O)NCC(=O)Nc3ccccc3Br)cc(C3CC3)nc21	nt	nt	i	i	46
O=c1oc2ccccc2cc1-c1nc2c(s1)CCCC2	i	i	i	i	nt
COc1cc2cc(C(=O)O)[nH]c2c(OC)c1OC	i	+	i	i	i
Cc1cc(=O)[nH]c2c(N=Nc3ccc(O)cc3)c(N)nn12	i	i	i	47	i
O=C1C(=O)c2ccccc2C(O)=C1CCCCl	i	i	i	36.9	nt
Cc1ccnc2c1ccc1ccccc12	i	i	i	i	i
C[C@H](CO)N1C[C@H](C)[C@H](CN(C)Cc2ccc3c(c2)OCO3)OCCCC[C@H](C)Oc2ccc(NC(=O)Nc3ccc(C(F)(F)F)cc3)cc2C1=O	nt	nt	nt	46	nt
Cc1cc(NC(=O)c2c(Br)c(C)nn2C)no1	i	i	i	i	83
N#C[C@H]1[C@@H](c2ccccc2)[C@@H](CO)N1C(=O)Cc1ccccn1	nt	nt	nt	i	nt
CSCCC1COC(c2cccs2)=N1 (centres undefined)	i	i	i	i	31
COc1ccc(C)cc1NC(=O)COC(=O)c1ccc([N+](=O)[O-])o1	i	i	i	i	i
Cc1nc2ccccc2n1CC(=O)N/N=C\c1ccccn1	i	i	i	40	i
Cc1ccc(SCC(=O)Nc2nnc(-c3ccco3)o2)cc1	i	i	i	48	i
COc1ccccc1-n1cc(-c2ccc([N+](=O)[O-])cc2)[nH]c1=S	i	i	i	i	63
CCN=c1scc(-c2ccccc2)n1/N=C/c1ccccn1	i	i	i	61	i
O=C(CCNC(=O)c1ccco1)Nc1nc2ccccc2s1	nt	nt	i	i	i
SMILES	AI-2 QS mod	Rce1 inh	CAL PDZ FP-1	ARNT TACC3 PPI	CAL PDZ FP-2
Cc1ccc(S(=O)(=O)N[C@@H]2CC[C@@H](CCNC(=O)C3CC3)O[C@@H]2CO)cc1	nt	nt	nt	i	nt
CN=c1scc(-c2ccccc2F)n1/N=C/c1ccc(O)c(O)c1O	i	i	i	53	i
Cn1c2ccccc2c2nnc(SCC(=O)Nc3cccc(C(=O)O)c3)nc21	i	i	i	47	i
CCCNC(=O)[C@@H]1[C@@H](CO)[C@@H]2Cn3c(ccc(C4=CCCC4)c3=O)[C@@H]2N1C(=O)CC	nt	nt	nt	i	nt
CNC(=O)CN1C(=O)c2cccc3cccc1c23	i	i	nt	i	i
Cc1cc(NC(=O)COC(=O)C2=NN(c3ccccc3)C(=O)CC2)c([N+](=O)[O-])cc1C	nt	nt	i	i	nt
COCCCNC(=O)C1CCC(=O)N(c2ccc3c(c2)OCO3)C1c1ccc(OC)cc1 (centres undefined)	i	i	i	i	+
Cn1c(C(=O)N2CCN(C(=O)c3ccco3)CC2)cc2c(=O)n3ccccc3nc21	i	i	i	i	i
Cc1ccc(C(=O)NCC(=O)NCc2cc(=O)n(C)c(=O)n2C)cc1C	i	i	i	i	44
Cc1[nH]n(-c2ccccc2)c(=O)c1/C=N\NC(=O)C1COc2ccccc2O1 (centres undefined)	i	i	i	61.2	i
CC(C)[C@H](NC(=O)c1ccc(Br)cc1)C(=O)NC1CCCCC1	nt	nt	i	i	86.0
CCC(=O)c1ccc(OCC(=O)Nc2cc(S(=O)(=O)N3CCCCC3)ccc2OC)cc1	i	i	i	i	i
O=C(CCl)NN1C(=O)NC2(CCCCC2)C1=O	i	i	i	i	i
CC(C)NC(=O)C1CCN(C2CCN(C(=O)Cc3ccc4c(c3)OCO4)CC2)CC1	i	nt	i	i	i
Cc1ccc(N(C(=O)c2csnn2)C(C(=O)NC2CCCCC2)c2ccccn2)c(C)c1 (centres undefined)	i	i	i	i	i
O=C(OCn1ncc(Br)c(Br)c1=O)c1ccc(F)cc1	-81	i	i	i	i
O=C(/C=C/c1cn(-c2ccccc2)nc1-c1cccnc1)NCCN1CCOCC1	i	i	i	i	i
Cc1ccc(NC(=O)c2cc(S(=O)(=O)Nc3ccc(C)cc3)cs2)cc1	-79	i	i	i	i
C/C(=N\NC(=O)c1c[nH]c2ccccc12)c1ccccn1	i	i	i	77	i
Cc1ccc(-c2cnc(N)n2C)cc1C	i	i	i	63	i
O=C(Cn1nc(-c2ccccc2)ccc1=O)NCc1ccc(F)cc1	i	i	i	i	i
C[C@@H]1CCCCO[C@H](CN(C)C(=O)Nc2ccc3c(c2)OCO3)[C@H](C)CN([C@@H](C)CO)C(=O)c2cc(NC(=O)CCCN(C)C)ccc2O1	nt	nt	nt	45	nt
CCN(CC)S(=O)(=O)c1cccc(NC(=O)COC(=O)c2cc(C)oc2C)c1	i	nt	nt	i	i
C#CCOCCOCCOCCNc1nc(N2CCN(C(=O)[C@H](CCCCN)n3cc(CN)nn3)CC2)nc(N2CCN(C(=O)[C@H](CCCCN)n3cc([C@@H](N)CC(N)=O)nn3)CC2)n1	nt	nt	i	i	i
C[C@@H]1CCCCO[C@@H](CN(C)Cc2ccccc2)[C@H](C)CN([C@H](C)CO)C(=O)c2cc(NS(=O)(=O)c3ccccc3)ccc2O1	nt	nt	nt	i	nt
SMILES	AI-2 QS mod	Rce1 inh	CAL PDZ FP-1	ARNT TACC3 PPI	CAL PDZ FP-2
O=C(CN1CCCC1=O)NC1CCCc2c1cnn2-c1cc(F)cc(F)c1 (centres undefined)	i	i	i	i	i
COc1ccc(NC(=O)c2ccccc2NC(=O)CN2CCCCCC2)cc1	nt	nt	i	i	i
O=C(NNC(=O)c1cccc(C(F)(F)F)c1)c1ccncc1	i	i	nt	i	i
O=S(=O)(NC1CCN(Cc2ccc(OCCO)cc2)CC1)c1cc(Cl)ccc1Cl	nt	nt	nt	i	nt
Cc1ccc(S(=O)(=O)N(C)C[C@@H]2Oc3ccc(NC(=O)Nc4ccc5c(c4)OCO5)cc3C(=O)N([C@H](C)CO)C[C@H]2C)cc1	nt	nt	nt	i	nt
COc1ccccc1-c1nnc(NC(=O)c2ccc(S(=O)(=O)N(C)C)cc2)o1	i	i	i	57	i
C=CCC(C#Cc1ccccc1)N(C)C (centres undefined)	i	i	i	i	87
COc1cc(C(=O)Nc2cc(C)ccc2C)ccc1OCc1c(C)noc1C	nt	nt	i	i	i

From PubChem BioAssay
